Measured values of several laboratories.
Target: Mitogen-activated protein kinase kinase kinase kinase 1 (MAP4K1, Homo sapiens, UniProt Q92918)

N[C@@H]1CCN(c2nccc(-c3cnn4ncccc34)n2)C1
remaining binding (binding; 1 µM): 100%

Cc1cc(-n2nc(Cc3cc(F)cc(C(F)(F)F)c3)nc2C)ccc1C(N)=O
remaining binding (cell-free assay; competition with immobilised ligand; 1 µM): 100%

COc1ccnn2ncc(-c3ccnc(N(C)C)n3)c12
remaining binding (binding; 1 µM): 100%

c1cncc(-c2cccc(Nc3nccc(NC4CCCCC4)n3)c2)c1
remaining binding (binding; competition with immobilised ligand; 10 µM): 39%

F[C@@H]1CCN(c2nccc(-c3cnn4ncccc34)n2)C1
remaining binding (binding; 1 µM): 100%

Nc1ncc2c(n1)-c1c([nH]c3ccc(C#CC4CC4)cc13)CCCC2
remaining binding (binding; competition with immobilised ligand; 1 µM): 100%

C[C@H]1CCN(c2nccc(-c3cnn4ncccc34)n2)C1
remaining binding (binding; 1 µM): 99%

CO[C@H]1CC[C@H](CNc2ccc(S(=O)(=O)NC(=O)c3ccc(N4CCN(CC5=C(c6ccc(Cl)cc6)CC(C)(C)CC5)CC4)cc3Oc3cnc4[nH]ccc4c3)cc2[N+](=O)[O-])CC1
remaining binding (cell-free assay; competition with immobilised ligand; 1 µM): 69%

O=C(c1ccc(Nc2ncc(Cl)c(-c3ccc(Cl)s3)n2)cc1)N1CCC(N2CCCC2)CC1
remaining binding (binding; competition with immobilised ligand; 1 µM): 12%

COc1cnc(Nc2cccc(S(N)(=O)=O)c2)nc1N1CCN(c2ccccc2)C(=O)C1
remaining binding (binding; competition with immobilised ligand; 1 µM): 87%

N#Cc1ccc(Nc2ccc3[nH]c(=O)[nH]c3c2)c(Cl)c1
remaining binding (cell-free assay; competition with immobilised ligand; 1 µM): 100%

FC(F)(F)Oc1cccc(-c2cnc3ccc(-c4ccncc4)nn23)c1
remaining binding (cell-free assay; competition with immobilised ligand; 5 µM): 68%

O=C(NCCCN1CCOCC1)c1ccc(Nc2ncc(Cl)c(-c3ccc(Cl)s3)n2)cc1
remaining binding (binding; competition with immobilised ligand; 1 µM): 17%

O=C(NCC1CCOCC1)c1n[nH]cc1NC(=O)c1c(F)cccc1F
remaining binding (binding; competition with immobilised ligand; 1 µM): 71%

CSc1cccnc1N1CCN(Cc2nc3ccccc3[nH]2)CC1
remaining binding (cell-free assay; competition with immobilised ligand; 1 µM): 100%

CN(CCCC(F)(F)F)c1nccc(-c2cnn3ncccc23)n1
remaining binding (binding; 1 µM): 95%

CCOCCn1cc(C(=O)Nc2ccc(-n3nc(-c4cccnc4)cc3C(F)(F)F)cn2)ccc1=O
remaining binding (cell-free assay; competition with immobilised ligand; 1 µM): 81%

O=C(NCCCN1CCOCC1)c1ccc(Nc2nccc(-c3cc4ccccc4s3)n2)cc1
remaining binding (binding; competition with immobilised ligand; 1 µM): 85%

C[C@H](c1ccnc(Nc2nc3ccc(-c4cc(N(C)C)ncn4)cc3[nH]2)c1)N1CCN(C(=O)CC(F)(F)F)CC1
remaining binding (cell-free assay; competition with immobilised ligand; 0.1 µM): 51%

CC1CCCN1c1nccc(-c2cnn3ncccc23)n1 (stereo not shown)
remaining binding (binding; 1 µM): 100%

FC(F)(F)c1ccc2c(c1)nc(-c1cccnc1)n2C1CC1
remaining binding (cell-free assay; competition with immobilised ligand; 1 µM): 93%

C[C@@H](c1ccc(-n2cnc3c(N)ncnc32)cc1)N1CCc2nn(C)c(Cc3ccccc3)c2C1=O
remaining binding (binding; competition with immobilised ligand; 0.1 µM): 100%
